Usually IC50 stands for the concentration that inhibits the measured activity by half.

The values below come from ChEMBL document CHEMBL3352135, “Antiproliferative prenylated xanthones and benzophenones from the roots of Cudrania tricuspidata in HSC-T6 cells” (J Nat Prod, 2014).

Experiment [1] can be described thus: Antiproliferative activity against rat HSC-T6 cells assessed as reduction in cell viability. Type of experiment: functional, cell-based. In outline: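 Immortalized rat hepatic stellate line HSC-T6. Viability was measured by a procedure from earlier work, and IC50 values were derived from it. Epigallocatechin-3-gallate was the positive control.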
Experiment [2] in a line: Induction of apoptosis in rat HSC-T6 cells assessed as early apoptotic cells at 3 uM after 48 hrs using annexin-V/PI double staining by flow cytometry (reference value: 0.150 %). It is filed as functional.
Experiment [3] in a line: Induction of apoptosis in rat HSC-T6 cells assessed as necrotic cells at 3 uM after 48 hrs using annexin-V/PI double staining by flow cytometry (reference value: 0.550 %). It is filed as functional. For orientation: In flow cytometry, cells or beads pass a laser one at a time.
Experiment [4] can be described thus: Induction of apoptosis in rat HSC-T6 cells assessed as necrotic cells at 1 uM after 48 hrs using annexin-V/PI double staining by flow cytometry (reference value: 0.550 %). Type of experiment: functional.
A short description of experiment [5]: Induction of apoptosis in rat HSC-T6 cells assessed as late apoptotic cells at 3 uM after 48 hrs using annexin-V/PI double staining by flow cytometry (reference value: 0.130 %). Type of experiment: functional.
Experiment [6] in a line: Induction of apoptosis in rat HSC-T6 cells assessed as early apoptotic cells at 1 uM after 48 hrs using annexin-V/PI double staining by flow cytometry (reference value: 0.150 %). Type of experiment: functional.
A short description of experiment [7]: Induction of apoptosis in rat HSC-T6 cells assessed as late apoptotic cells at 1 uM after 48 hrs using annexin-V/PI double staining by flow cytometry (reference value: 0.130 %). It is filed as functional.
Experiment [8] is described as follows: Induction of apoptosis in rat HSC-T6 cells assessed as viable cells at 3 uM after 48 hrs using annexin-V/PI double staining by flow cytometry (reference value: 99.2 %). Particulars: HSC-T6, 48 h, read-out: Activity. It is filed as functional.
A short description of experiment [9]: Induction of apoptosis in rat HSC-T6 cells assessed as viable cells at 1 uM after 48 hrs using annexin-V/PI double staining by flow cytometry (reference value: 99.2 %). Type of experiment: functional. Particulars: HSC-T6, 48 h, read-out: Activity.

Molecules are shown by their SMILES. Where only a bound is given, the exact number is not on record here.

Consider `COc1cc2oc3cc(O)cc(O)c3c(=O)c2cc1OC`, for which, in [1], the IC50 was above 30 µM.

Consider `CC1(C)C=Cc2c(cc(O)c3c(=O)c4c5c(ccc4oc23)OC(C)(C)C=C5)O1`, for which the IC50 in experiment [1] was above 30 µM.

`CC(C)=CCc1c(O)cc(O)c2c(=O)c3c(CC=C(C)C)c(O)ccc3oc12` [GERONTOXANTHONE H]: the IC50 in experiment [1] was above 30 µM.

Turning to `CC1(C)C=Cc2cc(C(=O)c3cccc(O)c3)c(O)c(O)c2O1`, the IC50 in experiment [1] stood at 7.1 µM.

Regarding `CC(C)=CCc1c(O)cc(O)c2c(=O)c3cccc(O)c3oc12`, the IC50 in experiment [1] is above 30 µM.

As for `C[C@@H]1Oc2cc3oc4c5c(c(O)cc4c(=O)c3c(O)c2C1(C)C)OC(C)(C)C=C5`, the concentration for half-maximal inhibition (IC50) in experiment [1] is 15.9 µM.

With `C=CC(C)(C)c1c(OC)cc(O)c2c(=O)c3ccc(O)c(O)c3oc12` [ISOCUDRANIAXANTHONE B], the IC50 in [1] was found to be 17.3 µM.

As to `CC(C)=CCc1c(O)c(O)cc2c(=O)c3c(O)c4c(cc3oc12)OC(C)C4(C)C` (centres undefined) [CUDRAXANTHONE M], in [1], the IC50 came out at 10.4 µM.

In the case of `O=C(O[C@@H]1Cc2c(O)cc(O)cc2O[C@@H]1c1cc(O)c(O)c(O)c1)c1cc(O)c(O)c(O)c1` [EPIGALOCATECHIN GALLATE], the half-maximal inhibitory concentration (IC50) in [1] worked out at 29.8 µM.

On to `COc1c(CC=C(C)C)c(O)c2c(=O)c3cc(O)c(O)cc3oc2c1CC=C(C)C` [CUDRATRICUSXANTHONE K], for which the IC50 in experiment [1] was above 30 µM.

Consider `CC1Oc2cc(O)c3c(=O)c4ccc(O)c(O)c4oc3c2C1(C)C` (centres undefined), for which the IC50 in [1] came out at 13.1 µM.

Turning to `O=c1c2ccc(O)cc2oc2ccc(O)cc12`, in [1], the IC50 is above 30 µM.

Turning to `COc1c2c(c3c(=O)c4cc(O)c(O)cc4oc3c1CC=C(C)C)O[C@@H](C)C2(C)C`, the IC50 in experiment [1] amounted to 15.2 µM.

Regarding `C=CC(C)(C)c1c(O)c(CC=C(C)C)c2oc3cc(O)c(O)cc3c(=O)c2c1O` [MACLURAXANTHONE B], the IC50 in experiment [1] amounted to 13.3 µM.

For `COc1c2c(c3c(=O)c4ccc(O)c(O)c4oc3c1CC=C(C)C)O[C@H](C)C2(C)C`, the IC50 in [1] worked out at 14.8 µM.

With `C=CC(C)(C)c1c(OC)c(CC=C(C)C)c2oc3cc(O)c(O)cc3c(=O)c2c1O`, the Activity was determined as 8.76% in experiment [2]; 6.67% in [3]; 5.19% in [4]; 5.81% in experiment [5]; 11.5% in experiment [6]; 2.54% in [7]. Moreover, in experiment [8], the viability at 3 µM is 78.8%. Besides, in experiment [9], the viability at 1 µM is 80.8%. The 50% inhibitory concentration (IC50) in [1] is 9.7 µM.
